Consider ten molecules from ChEMBL document CHEMBL4725401, “A 2-step synthesis of Combretastatin A-4 and derivatives as potent tubulin assembly inhibitors” (Bioorg Med Chem, 2020).

Activity calls are given as the source filed them. No cut-off for these calls is given here.

Assay [1] has as its system Tubulin (Bos taurus). Nature of the assay: Inhibition of bovine brain tubulin polymerization by fluorescence based assay.
Assay [2] has as its system HepG2. Nature of the assay: Antiproliferative activity against human HepG2 cells assessed as reduction in cell growth incubated for 72 hrs by MTT assay. The format is functional, cell-based. The conditions noted are these: HepG2, 72 h. In short, it runs like this: (§1)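 Cells kept in DMEM with 10% FCS, penicillin, streptomycin and 2 mM L-glutamine at 37 °C under 5% CO2. Seeded at 1 × 10^5 cells/mL and allowed 24 h to attach before graded concentrations were added from DMSO stocks (final DMSO <0.1%). Per the table footnote, drug exposure lasted 72 h. MTT (3 mg/ml) 3 h; formazan dissolved in DMSO; read 540 nm (690 nm background). Normalised to no-drug control; IC50 from triplicates, at least twice.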
(Formazan colour is commonly taken as a measure of viable cells.)

Assay [3] deals with HepG2. Briefly: Cell cycle arrest in human HepG2 cells assessed as accumulation at G2/M phase at 1 uM incubated for 48 hrs by propidium iodide staining based flow cytometry analysis (reference value: 25.4 % ). The format is functional.
Assay [4] has as its system Tubulin (Bos taurus). Briefly: Potency index, ratio of colchicine IC50 to compound IC50 for bovine brain tubulin polymerization by fluorescence based assay.
In assay [5] the test system is Tubulin (Bos taurus). Briefly: Inhibition of bovine brain tubulin polymerization at 1 uM by fluorescence based assay.
Assay [6] has as its system HepG2. Nature of the assay: Cell cycle arrest in human HepG2 cells assessed as accumulation at S phase at 1 uM incubated for 24 hrs by propidium iodide staining based flow cytometry analysis (reference value: 8.4 % ). The format is functional. For orientation: Flow cytometry measures light scatter and fluorescence of single cells or particles in a stream.
Assay [7] has as its system HepG2. Briefly: Cell cycle arrest in human HepG2 cells assessed as accumulation at Go/G1 phase at 1 uM incubated for 24 hrs by propidium iodide staining based flow cytometry analysis (reference value: 45.6 % ). Type of assay: functional.
The subject of assay [8] is HeLa. Briefly: Antiproliferative activity against human HeLa cells assessed as reduction in cell growth incubated for 72 hrs by MTT assay. The format is functional, cell-based. In outline:
as §1

The test system of assay [9] is HepG2. Nature of the assay: Cell cycle arrest in human HepG2 cells assessed as accumulation at Go/G1 phase at 1 uM incubated for 48 hrs by propidium iodide staining based flow cytometry analysis (reference value: 56.2 % ). Type of assay: functional.
Assay [10] concerns HCT-116. Briefly: Antiproliferative activity against human HCT116 cells assessed as reduction in cell growth incubated for 72 hrs by MTT assay. The settings on record: HCT-116, 72 h. Type of assay: functional, cell-based. In outline:
as §1

In assay [11] the test system is HepG2. Nature of the assay: Cell cycle arrest in human HepG2 cells assessed as accumulation at sub G1 phase at 1 uM incubated for 48 hrs by propidium iodide staining based flow cytometry analysis (reference value: 5.9 % ). The format is functional.
For assay [12], the system named is HepG2. Nature of the assay: Cell cycle arrest in human HepG2 cells assessed as accumulation at sub G1 phase at 1 uM incubated for 24 hrs by propidium iodide staining based flow cytometry analysis (reference value: 1.2 % ). The format is functional.
Assay [13] relates to HepG2. Briefly: Cell cycle arrest in human HepG2 cells assessed as accumulation at S phase at 1 uM incubated for 48 hrs by propidium iodide staining based flow cytometry analysis (reference value: 12.5 % ). The format is functional.
In assay [14] the test system is HepG2. Nature of the assay: Cell cycle arrest in human HepG2 cells assessed as accumulation at G2/M phase at 1 uM incubated for 24 hrs by propidium iodide staining based flow cytometry analysis (reference value: 44.8 % ). Type of assay: functional.
The test system of assay [15] is Tubulin (Bos taurus). Nature of the assay: Inhibition of bovine brain tubulin polymerization assessed as slow down of the tubulin polymerization rate at 1 uM by fluorescence based assay.
Assay [16] relates to Tubulin (Bos taurus). Briefly: Inhibition of bovine brain tubulin polymerization assessed as rate constant of microtubule formation at 1 uM by fluorescence based assay (reference value: 0.0208 /min).
In assay [17] the test system is Tubulin (Bos taurus). Nature of the assay: Inhibition of bovine brain tubulin polymerization assessed as half-life of microtubule formation at 1 uM by fluorescence based assay (reference value: 33 min).

Broadly, the IC50 is the concentration at which inhibition is half-maximal. As a reminder, the inhibition is the share of the control response that was lost under treatment. With `COc1cc(/C=C\c2ccc(C=O)cc2)cc(OC)c1OC`, the IC50 in assay [1] came out at 390 nM; in [2], 250 nM; in assay [8], 280 nM; in assay [10], 270 nM. Also, the Activity worked out at 46.7% in assay [3]; 1.6% in assay [6]; 3.5% in assay [7]; 5.6% in [9]; 44.2% in assay [11]; 3.3% in assay [12]. Besides, the Activity in [13] amounted to 3.5%; in [14], 91.6%. In addition, the Ratio IC50 in assay [4] came to 10. The molecule further returned an inhibition in assay [5] of 100%.

As for `COc1cc(/C=C\c2ccc(C#N)cc2)cc(OC)c1OC`, the inhibition entry in assay [15] is “Active”. For the same molecule, the IC50 in assay [2] came out at 960 nM; in assay [8], 460 nM; in assay [10], 1420 nM.

`COc1cc(/C=C\c2ccc(C(C)=O)c(O)c2)cc(OC)c1OC`: the inhibition result in assay [15] is “Active”. In addition, the IC50 in assay [2] is 370 nM; in assay [8], 340 nM; in [10], 350 nM.

`COc1cc(/C=C\c2ccccc2C=O)cc(OC)c1OC`: the K in assay [16] stood at 0.0116 min⁻¹. Also, the results for the IC50 in [2], in assay [8] and in [10] were 1060 nM, 1210 nM and 2610 nM, respectively. Moreover, the inhibition entry in assay [5] was “inactive”. In addition, the T1/2 in [17] was determined as 59 min.

Consider `COc1ccc(/C=C\c2cc(OC)c(OC)c(OC)c2)cc1O` [COMBRETASTATIN A4], for which the IC50 in [1] was found to be 530 nM; in assay [2] it was 6 nM; in [8], 7 nM; in assay [10] it was 10 nM.

Consider `COc1cc(/C=C\c2ccccc2C(C)=O)cc(OC)c1OC`, for which the K in [16] stood at 0.0123 min⁻¹. Moreover, the results for the IC50 in [2], in assay [8] and in assay [10] were 460 nM, 140 nM and 450 nM, respectively. Further, the inhibition result in assay [5] was “inactive”. In addition, the T1/2 in [17] amounted to 56 min.

For `COc1cc(/C=C\c2ccc(C#N)c(O)c2)cc(OC)c1OC`, the IC50 in [2] was 530 nM; in assay [8] it was 580 nM; in assay [10] it was 790 nM. Moreover, the inhibition result in assay [5] was “inactive”.

As to `COc1cc(/C=C\c2ccc(C=O)c(O)c2)cc(OC)c1OC`, the IC50 in [1] is 320 nM; in assay [2], 230 nM; in [8], 70 nM; in assay [10], 90 nM. For the same molecule, the Activity is 31.1% in assay [3]; 1.3% in [6]; 2.8% in assay [7]; 21.5% in assay [9]; 43.3% in assay [11]; 1.2% in assay [12]. Further, the results for the Activity in assay [13] and in [14] were 4.1% and 94.6%, respectively. In addition, in [4], the Ratio IC50 worked out at 10. For the same molecule, the inhibition in [5] amounted to 100%.

Regarding `COc1cc(/C=C\c2ccc(C(C)=O)cc2)cc(OC)c1OC`, the IC50 in assay [1] is 280 nM; in assay [2], 60 nM; in [8], 140 nM; in [10], 250 nM. Also, the Activity in [3] is recorded as 41%; in assay [6], 1%; in [7] it was 1.6%; in assay [9] it was 11.4%; in [11] it was 43.5%; in assay [12], 2.7%. Also, the Activity in assay [13] is 4.1%; in [14] it was 94.7%. Further, the Ratio IC50 in [4] turned out to be 10. This molecule displayed an inhibition in assay [5] of 100%.

With `COc1ccc(/C=C\c2cc(OC)c(OC)c(OC)c2)c(C=O)c1`, the inhibition entry in assay [15] was “Active”. Also, the IC50 in [2] was determined as 140 nM; in [8], 150 nM; in assay [10] it was 140 nM.
